Laboratory results published in ChEMBL document CHEMBL2429846, “Inhibition of monoamine oxidase by 3,4-dihydro-2(1H)-quinolinone derivatives” (Bioorg Med Chem Lett, 2013).

Key:
[1] = target: T1, Amine oxidase [flavin-containing] A (Homo sapiens, UniProt P21397); assay: Inhibition of recombinant human MAO-A assessed as inhibition of kynuramine conversion to fluorescent metabolite 4-hydroxyquinoline after 20 mins by fluorescence spectrophotometry
T1 sequence (P21397 whole entry): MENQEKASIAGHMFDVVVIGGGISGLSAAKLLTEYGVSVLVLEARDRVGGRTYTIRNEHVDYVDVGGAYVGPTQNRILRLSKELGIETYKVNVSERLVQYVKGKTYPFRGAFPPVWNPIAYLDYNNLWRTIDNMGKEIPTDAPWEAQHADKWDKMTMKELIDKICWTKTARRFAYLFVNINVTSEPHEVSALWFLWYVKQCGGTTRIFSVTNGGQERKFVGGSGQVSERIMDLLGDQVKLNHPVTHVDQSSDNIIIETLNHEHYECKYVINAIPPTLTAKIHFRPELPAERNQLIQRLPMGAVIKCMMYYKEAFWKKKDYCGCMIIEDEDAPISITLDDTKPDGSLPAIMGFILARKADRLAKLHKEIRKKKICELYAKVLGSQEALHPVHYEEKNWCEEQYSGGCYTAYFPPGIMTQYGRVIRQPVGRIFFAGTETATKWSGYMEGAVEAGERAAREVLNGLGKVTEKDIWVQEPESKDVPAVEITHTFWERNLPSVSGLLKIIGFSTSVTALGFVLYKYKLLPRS
Procedure, shortened: (§1)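 IC50 values were read from sigmoidal concentration–inhibition curves of enzyme activity plotted against log inhibitor concentration.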

[2] = target: T2, Amine oxidase [flavin-containing] B (Homo sapiens, UniProt P27338); assay: Inhibition of recombinant human MAO-B assessed as inhibition of kynuramine conversion to fluorescent metabolite 4-hydroxyquinoline at 100 uM after 20 mins by fluorescence spectrophotometry
T2 sequence (P27338 whole entry): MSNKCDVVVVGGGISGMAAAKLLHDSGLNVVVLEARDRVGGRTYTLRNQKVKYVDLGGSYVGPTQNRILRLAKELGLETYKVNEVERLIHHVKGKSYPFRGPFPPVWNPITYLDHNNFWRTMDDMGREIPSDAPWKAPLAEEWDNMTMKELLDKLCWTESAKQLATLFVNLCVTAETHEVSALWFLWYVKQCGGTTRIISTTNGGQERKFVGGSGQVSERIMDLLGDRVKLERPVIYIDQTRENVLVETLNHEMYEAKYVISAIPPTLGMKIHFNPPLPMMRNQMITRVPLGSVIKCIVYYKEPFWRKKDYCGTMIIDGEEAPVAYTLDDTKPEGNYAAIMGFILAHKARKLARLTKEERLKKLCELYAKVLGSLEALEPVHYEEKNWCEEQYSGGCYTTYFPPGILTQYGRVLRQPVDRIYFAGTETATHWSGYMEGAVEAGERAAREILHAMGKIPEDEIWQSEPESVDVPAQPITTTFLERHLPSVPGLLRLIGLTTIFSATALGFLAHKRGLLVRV

[3] = target: T2, Amine oxidase [flavin-containing] B; assay: Inhibition of recombinant human MAO-B assessed as inhibition of kynuramine conversion to fluorescent metabolite 4-hydroxyquinoline after 20 mins by fluorescence spectrophotometry; procedure, shortened: as §1
[4] = species on record: Homo sapiens; assay: Selectivity index, ratio of IC50 for recombinant human MAO-A to IC50 for recombinant human MAO-B
Procedure, shortened: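 The index was calculated as IC50(MAO-A)/IC50(MAO-B), giving selectivity for the MAO-B isoform.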

[5] = target: T1, Amine oxidase [flavin-containing] A; assay: Inhibition of recombinant human MAO-A assessed as inhibition of kynuramine conversion to fluorescent metabolite 4-hydroxyquinoline at 100 uM after 20 mins by fluorescence spectrophotometry
[6] = target: T2, Amine oxidase [flavin-containing] B; assay: Reversible inhibition of recombinant human MAO-B using kynuramine as substrate assessed as residual activity at 100 times IC50 preincubated for 30 mins followed by 100 fold dilution measured after 20 mins by fluorescence spectrophotometry relative to control

Structure (SMILES)	IC50 [1] [µM]	inhibition (INH) [2]	IC50 [3] [µM]	Ratio IC50 [4]	inhibition (INH) [5]	Activity [6] [%]
O=C1CCc2ccc(O)cc2N1	183	Not Active				
O=C1CCc2cc(OCc3ccccc3)ccc2N1	25.3		4.01	6		
O=C1CCc2cc(OCCCc3ccccc3)ccc2N1	19.7		0.284	69		
O=C1CCc2ccc(OCc3cccc(Br)c3)cc2N1	7.98					36
O=C1CCc2cc(O)ccc2N1	161		201	0.8		

Results, then the compound that gave them:

IC50 [1] [µM]	inhibition (INH) [2]	IC50 [3] [µM]	Ratio IC50 [4]	inhibition (INH) [5]	Activity [6] [%]	Structure (SMILES)
90.4		0.038	2380			O=C1CCc2ccc(OCc3ccccc3)cc2N1
				Not Active		O=C1CCc2ccc(OCc3cccc(Cl)c3)cc2N1
22.5		2.33	10			O=C1CCc2cc(OCCc3ccccc3)ccc2N1
50.6		0.62	82			O=C1CCc2cc(OCc3cccc(Cl)c3)ccc2N1
53.7		0.191	281			O=C1CCc2ccc(OCCc3ccccc3)cc2N1
12.4		0.086	144			O=C1CCc2cc(OCc3cccc(Br)c3)ccc2N1
22.5		0.13	173			O=C1CCc2ccc(OCCCc3ccccc3)cc2N1
